Data taken from PubChem BioAssay AID588386 (Southern Research Specialized Biocontainment Screening …, 2011).
The source made the active and inactive calls.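 Rule for the calls: active = phage lysis blocked by at least 50% at any tested dose; inconclusive = replicate wells disagree with each other; inactive = the rest.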

Tested on: not listed separately
Assay: inhibitors of K1F phage lysis, dose response, capsule biogenesis inhibitor project, E. coli UTI89, set 6 (AID 588386)
Conditions: E. coli UTI89 K1F phage lysis inhibition, OD600; at 100 µM (top of the series)
Method in brief: (§1)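 test system = E. coli UTI89 (K1) plus phage-resistant kpsM mutant cultures | medium = LB growth medium | dosing = dose series from 100 down to 0.78 µM final, 1% DMSO | times = 1.25 h pre-phage, 3 h post-phage, 37 °C | signal = OD600 absorbance | evaluation = phage lysis judged from OD600 3 h after phage infection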

Row | Compound | inhibition of phage lysis
1 | COc1ccc(NC(=O)c2ccc3nc[nH]c3c2)cc1 | 0.32% (inactive)
2 | Cc1ccc(NC(=O)c2ccc3ncsc3c2)cc1 | 0% (inactive)
3 | O=C(Nc1ccc(Cl)cc1)c1ccc2[nH]ccc2c1 | 0.86% (inactive)
4 | O=C(Nc1ccccn1)c1ccc2ncccc2c1 | 1.21% (inactive)
5 | O=C(Nc1cccc(F)c1)c1ccc2ncccc2c1 | -1.15% (inactive)
6 | O=C(Nc1cccnc1)c1ccc2ncccc2c1 | 0.61% (inactive)
7 | O=C(Nc1cccnc1)c1ccc2ncsc2c1 | 1.77% (inactive)
8 | O=C(Nc1ccc(F)cc1)c1ccc2nc[nH]c2c1 | 0.99% (inactive)
9 | O=C(Nc1cccc(F)c1)c1ccc2ncsc2c1 | 0.9% (inactive)
10 | O=C(NCc1ccco1)c1ccc2ncsc2c1 | 0.88% (inactive)
11 | O=C(Nc1ccccc1F)c1ccc2[nH]ccc2c1 | 0.33% (inactive)
12 | O=C(Nc1cccc(F)c1)c1ccc2nc[nH]c2c1 | 0% (inactive)
13 | O=C(Nc1ccncc1)c1ccc2[nH]ccc2c1 | 0.29% (inactive)
14 | O=C(Nc1ccc(F)cc1)c1ccc2ncccc2c1 | 0.3% (inactive)
15 | O=C(Nc1ccccc1F)c1ccc2nc[nH]c2c1 | 0.34% (inactive)
16 | O=C(Nc1ccc(F)cc1)c1ccc2[nH]ccc2c1 | -0.29% (inactive)
17 | O=C(Nc1cccnc1)c1ccc2[nH]ccc2c1 | 0.87% (inactive)
18 | O=C(Nc1ccc(C(F)(F)F)cc1)c1ccc2nc[nH]c2c1 | -0.68% (inactive)
19 | Cc1ccc(NC(=O)c2ccc3[nH]ccc3c2)cc1 | -2.3% (inactive)
20 | O=C(Nc1ccc(Cl)cc1)c1ccc2ncccc2c1 | 1.19% (inactive)

Row | Compound | inhibition of phage lysis
21 | COc1ccc(NC(=O)c2ccc3ncsc3c2)cc1 | 3.54% (inactive)
22 | O=C(Nc1ccccc1F)c1ccc2ncsc2c1 | 0.6% (inactive)
23 | O=C(NCc1ccco1)c1ccc2ncccc2c1 | 0.91% (inactive)
24 | COC(=O)c1ccc(NC(=O)c2ccc3[nH]ccc3c2)cc1 | 0.87% (inactive)
25 | O=C(Nc1ccc(Cl)cc1)c1ccc2nc[nH]c2c1 | -0.32% (inactive)
26 | O=C(Nc1cccc(F)c1)c1ccc2[nH]ccc2c1 | -0.99% (inactive)
27 | COC(=O)c1ccc(NC(=O)c2ccc3ncsc3c2)cc1 | 11.5% (inactive)
28 | O=C(NCc1ccco1)c1ccc2nc[nH]c2c1 | 0% (inactive)
29 | O=C(Nc1ccc(Br)cc1)c1ccc2nc[nH]c2c1 | 0% (inactive)
30 | O=C(Nc1ccncc1)c1ccc2ncccc2c1 | 0% (inactive)
31 | O=C(Nc1ccc(Br)cc1)c1ccc2[nH]ccc2c1 | 1.16% (inactive)
32 | O=C(Nc1ccc(F)cc1)c1ccc2ncsc2c1 | -0.68% (inactive)
33 | O=C(Nc1ccc(Br)cc1)c1ccc2ncsc2c1 | 0% (inactive)
34 | COc1ccc(NC(=O)c2ccc3[nH]ccc3c2)cc1 | -14.7% (inactive)
35 | O=C(Nc1ccccc1F)c1ccc2ncccc2c1 | -2.29% (inactive)
36 | O=C(Nc1ccc(C(F)(F)F)cc1)c1ccc2[nH]ccc2c1 | -0.66% (inactive)
37 | O=C(Nc1ccc(Cl)cc1)c1ccc2ncsc2c1 | 1.47% (inactive)
38 | O=C(NCc1ccco1)c1ccc2[nH]ccc2c1 | 0.86% (inactive)
39 | O=C(Nc1ccccn1)c1ccc2nc[nH]c2c1 | 0% (inactive)
40 | O=C(Nc1ccc(C(F)(F)F)cc1)c1ccc2ncsc2c1 | 16.7% (inactive)

Tested on: E. coli UTI89 K1F phage lysis inhibition, OD600
Assay: as above
Conditions: not given
Method in brief: as §1

Row | Compound | IC50 [nM]
41 | O=C(Nc1ccncc1)c1ccc2ncsc2c1 | 1640
